Active and inactive are the calls of the source. No cut-off for these calls is given here.
What was measured:
5'-nucleotidase [1] = target: T1, 5'-nucleotidase (Rattus norvegicus, UniProt P21588); experiment: Inhibition of purified recombinant soluble rat CD73 expressed in Sf9 cells [3H]AMP as substrate incubated for 25 mins by scintillation counting method
T1 sequence (P21588 whole entry): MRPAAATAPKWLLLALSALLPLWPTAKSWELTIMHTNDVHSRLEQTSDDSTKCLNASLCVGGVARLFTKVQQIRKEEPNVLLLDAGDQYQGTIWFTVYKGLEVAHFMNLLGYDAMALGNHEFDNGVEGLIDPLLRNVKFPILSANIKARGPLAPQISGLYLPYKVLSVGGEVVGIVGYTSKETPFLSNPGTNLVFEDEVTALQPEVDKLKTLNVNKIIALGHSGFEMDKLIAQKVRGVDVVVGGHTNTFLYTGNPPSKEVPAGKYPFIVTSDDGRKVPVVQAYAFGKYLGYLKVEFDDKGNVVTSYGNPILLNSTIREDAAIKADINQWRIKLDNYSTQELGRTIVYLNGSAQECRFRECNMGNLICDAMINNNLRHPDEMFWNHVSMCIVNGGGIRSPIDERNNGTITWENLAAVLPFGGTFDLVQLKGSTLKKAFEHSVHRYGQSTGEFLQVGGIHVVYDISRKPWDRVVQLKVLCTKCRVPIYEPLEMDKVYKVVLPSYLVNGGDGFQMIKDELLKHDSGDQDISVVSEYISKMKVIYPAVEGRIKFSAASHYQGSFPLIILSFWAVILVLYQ
In short: (§1)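 Radiometric CD73 assay in 25 mM Tris, 140 mM NaCl, 25 mM NaH2PO4, pH 7.4. Enzyme per vial: rat CD73 1.63 ng, human CD73 0.365 ng, MDA-MB-231 membranes 7.4 ng protein. […] 25 min at 37 °C, shaking. Stopped with cold LaCl3/sodium acetate pH 4.0 to precipitate substrate. Filtrate counted by scintillation. Full curves; Ki from IC50 via Cheng–Prusoff.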

5'-nucleotidase [2] = target: T2, 5'-nucleotidase (Homo sapiens, UniProt P21589); experiment: Inhibition of purified recombinant soluble human CD73 expressed in Sf9 cells [3H]AMP as substrate incubated for 25 mins by scintillation counting method; in short: as §1
T2 sequence (P21589 whole entry): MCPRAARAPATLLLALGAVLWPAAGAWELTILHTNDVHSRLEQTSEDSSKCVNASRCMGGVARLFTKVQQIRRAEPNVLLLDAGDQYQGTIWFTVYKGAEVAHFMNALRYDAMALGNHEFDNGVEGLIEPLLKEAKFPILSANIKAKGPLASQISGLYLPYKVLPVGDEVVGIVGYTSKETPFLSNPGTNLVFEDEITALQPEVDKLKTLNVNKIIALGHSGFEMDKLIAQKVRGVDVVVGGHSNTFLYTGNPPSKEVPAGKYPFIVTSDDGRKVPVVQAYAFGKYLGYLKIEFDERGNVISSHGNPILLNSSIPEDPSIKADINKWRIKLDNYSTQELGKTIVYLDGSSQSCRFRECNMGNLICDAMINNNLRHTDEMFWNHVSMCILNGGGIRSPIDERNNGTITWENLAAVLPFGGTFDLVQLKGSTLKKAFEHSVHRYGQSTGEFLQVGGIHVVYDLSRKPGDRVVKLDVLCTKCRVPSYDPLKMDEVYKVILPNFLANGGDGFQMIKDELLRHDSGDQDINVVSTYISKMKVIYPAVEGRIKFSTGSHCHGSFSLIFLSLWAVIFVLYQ

5'-nucleotidase [3] = target: T2, 5'-nucleotidase; experiment: Inhibition of native CD73 in human MDA-MB-231 cell membrane preparations [3H]AMP as substrate incubated for 25 mins by scintillation counting method; assay type: cell membranes; in short: as §1
[4] = target: T3, Ectonucleotide pyrophosphatase/phosphodiesterase family member 1 (Homo sapiens) (UniProt P22413); experiment: Inhibition of human recombinant NPP1 at 10 uM using p-nitrophenyl thymidine monophosphate substrate incubated for 30 mins by colorimetry
T3 sequence (whole entry): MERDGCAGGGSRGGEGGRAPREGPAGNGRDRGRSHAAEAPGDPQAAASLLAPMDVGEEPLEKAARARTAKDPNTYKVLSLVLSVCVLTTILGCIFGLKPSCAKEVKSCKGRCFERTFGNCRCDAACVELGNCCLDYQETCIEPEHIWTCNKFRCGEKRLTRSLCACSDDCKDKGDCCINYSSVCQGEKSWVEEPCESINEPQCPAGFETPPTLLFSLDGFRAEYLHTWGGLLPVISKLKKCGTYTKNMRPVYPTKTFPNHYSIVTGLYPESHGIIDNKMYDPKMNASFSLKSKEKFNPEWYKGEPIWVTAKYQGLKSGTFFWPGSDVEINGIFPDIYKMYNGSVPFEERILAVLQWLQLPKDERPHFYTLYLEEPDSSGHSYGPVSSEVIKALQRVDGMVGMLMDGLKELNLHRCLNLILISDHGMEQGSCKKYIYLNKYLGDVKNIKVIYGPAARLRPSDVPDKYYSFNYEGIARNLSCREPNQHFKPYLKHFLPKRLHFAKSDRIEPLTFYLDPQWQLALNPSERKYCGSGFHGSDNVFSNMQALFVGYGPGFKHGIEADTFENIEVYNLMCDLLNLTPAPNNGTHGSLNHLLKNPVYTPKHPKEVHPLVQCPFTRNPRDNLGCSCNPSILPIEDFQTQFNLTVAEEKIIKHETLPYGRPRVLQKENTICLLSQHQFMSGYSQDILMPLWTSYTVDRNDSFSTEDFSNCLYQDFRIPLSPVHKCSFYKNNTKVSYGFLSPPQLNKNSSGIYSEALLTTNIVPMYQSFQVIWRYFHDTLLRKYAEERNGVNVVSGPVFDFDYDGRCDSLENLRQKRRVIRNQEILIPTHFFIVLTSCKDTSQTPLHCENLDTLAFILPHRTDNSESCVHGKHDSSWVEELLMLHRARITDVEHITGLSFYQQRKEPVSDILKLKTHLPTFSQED

Autotaxin (Homo sapiens) = Autotaxin (Homo sapiens) (UniProt Q13822); experiment: Inhibition of human recombinant NPP2 at 10 uM using p-nitrophenyl thymidine monophosphate substrate incubated for 30 mins by colorimetry
[5] = target: T4, Ectonucleotide pyrophosphatase/phosphodiesterase family member 3 (Homo sapiens) (UniProt O14638); experiment: Inhibition of human recombinant NPP3 at 10 uM using p-nitrophenyl thymidine monophosphate substrate incubated for 30 mins by colorimetry
T4 sequence (whole entry): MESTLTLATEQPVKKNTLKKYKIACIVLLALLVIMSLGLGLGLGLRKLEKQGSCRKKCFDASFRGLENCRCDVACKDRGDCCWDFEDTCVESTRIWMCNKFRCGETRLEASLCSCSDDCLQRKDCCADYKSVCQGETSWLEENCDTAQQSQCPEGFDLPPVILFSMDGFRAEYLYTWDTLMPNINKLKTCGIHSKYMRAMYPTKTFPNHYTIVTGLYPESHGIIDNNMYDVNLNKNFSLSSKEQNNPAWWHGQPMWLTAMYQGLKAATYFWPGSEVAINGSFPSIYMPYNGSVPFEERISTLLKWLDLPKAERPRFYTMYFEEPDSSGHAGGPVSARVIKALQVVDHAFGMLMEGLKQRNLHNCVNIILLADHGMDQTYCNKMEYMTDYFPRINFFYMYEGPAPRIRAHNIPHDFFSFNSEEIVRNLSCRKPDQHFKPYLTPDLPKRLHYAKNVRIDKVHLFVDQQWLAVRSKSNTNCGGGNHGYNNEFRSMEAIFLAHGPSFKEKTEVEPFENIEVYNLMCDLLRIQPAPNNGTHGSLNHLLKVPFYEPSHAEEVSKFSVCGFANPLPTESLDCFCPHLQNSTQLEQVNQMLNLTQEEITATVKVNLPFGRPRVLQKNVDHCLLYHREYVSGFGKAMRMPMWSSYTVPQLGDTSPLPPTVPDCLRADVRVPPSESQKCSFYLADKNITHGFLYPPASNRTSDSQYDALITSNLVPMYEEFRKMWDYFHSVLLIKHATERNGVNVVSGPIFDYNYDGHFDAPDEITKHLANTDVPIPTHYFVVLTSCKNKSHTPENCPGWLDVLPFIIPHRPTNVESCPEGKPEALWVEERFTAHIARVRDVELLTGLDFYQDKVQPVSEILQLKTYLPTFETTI

[6] = target: P2Y purinoceptor 1 (Homo sapiens) (UniProt P47900); experiment: Activation of recombinant human P2Y1 receptor expressed in human 1321N1 cells assessed as stimulation of calcium mobilization at 10 uM by fluorescence based assay; assay type: functional, cell-based
Chain of P2Y purinoceptor 1 (Homo sapiens) (P47900 whole entry): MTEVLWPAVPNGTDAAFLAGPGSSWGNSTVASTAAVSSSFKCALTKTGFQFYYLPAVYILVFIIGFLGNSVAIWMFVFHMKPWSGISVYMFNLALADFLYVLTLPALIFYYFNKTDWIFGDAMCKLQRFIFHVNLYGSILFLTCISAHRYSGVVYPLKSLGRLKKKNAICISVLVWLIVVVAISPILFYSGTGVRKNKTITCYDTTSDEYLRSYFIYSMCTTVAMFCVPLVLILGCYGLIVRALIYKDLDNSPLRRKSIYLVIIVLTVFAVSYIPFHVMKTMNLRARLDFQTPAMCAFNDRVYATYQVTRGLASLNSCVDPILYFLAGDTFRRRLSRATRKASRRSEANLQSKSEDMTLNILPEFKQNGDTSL

[7] = target: P2Y purinoceptor 12 (Homo sapiens) (UniProt Q9H244); experiment: Activation of recombinant human P2Y12 receptor expressed in CHOK1 cells assessed as stimulation of beta-arrestin recruitment at 10 uM incubated for 90 mins by luminescence based assay
Chain of P2Y purinoceptor 12 (Homo sapiens) (Q9H244 whole entry): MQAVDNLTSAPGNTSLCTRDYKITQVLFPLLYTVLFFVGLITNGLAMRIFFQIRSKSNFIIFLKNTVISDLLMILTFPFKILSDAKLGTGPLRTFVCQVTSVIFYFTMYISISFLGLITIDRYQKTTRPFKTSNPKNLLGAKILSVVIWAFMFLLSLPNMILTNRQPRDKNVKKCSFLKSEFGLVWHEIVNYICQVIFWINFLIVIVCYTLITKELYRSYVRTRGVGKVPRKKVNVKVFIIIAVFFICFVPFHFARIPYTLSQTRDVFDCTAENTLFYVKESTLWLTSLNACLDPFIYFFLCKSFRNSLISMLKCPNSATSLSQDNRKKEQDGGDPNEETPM

[8] = Metabolic stability in human blood plasma assessed as compound degradation at 200 uM incubated for 5 hrs at 37 degC by LC-MS analysis; assay type: ADME, cell-free; details: read-out: Drug degradation
In short: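 Human plasma from healthy donors added to aqueous compound solution, 200 μM final. Incubated at 37 °C for 5 h. Supernatants analysed by LC-MS as percentage of compound remaining over time. Three separate experiments, each in duplicate.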

[9] = Metabolic stability in rat liver microsomes assessed as compound degradation at 200 uM after 30 mins in presence of NADPH regenerative system at 37 degC by LC-MS analysis; assay type: ADME, Microsome; details: read-out: Drug degradation
In short: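 Rat liver microsomes (2 mg) incubated with compound at 200 μM in 2 mL at 37 °C for various times. Stopped with ice-cold acetonitrile and centrifuged. Supernatant analysed by LC-MS as percentage remaining. Three separate experiments in duplicate.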

[10] = Selectivity index, ratio of Ki for inhibition of purified recombinant soluble rat CD73 expressed in Sf9 cells to Ki for inhibition of purified recombinant soluble human CD73 expressed in Sf9 cells
[11] = Metabolic stability in rat liver microsomes assessed as intact compound level at 200 uM after 2 hrs in presence of NADPH regenerative system at 37 degC by LC-MS analysis; assay type: ADME, Microsome; details: read-out: Stability
[12] = Drug metabolism in rat liver microsomes at 200 uM after 2 hrs in presence of NADPH regenerative system at 37 degC by LC-MS analysis; assay type: ADME, Microsome; details: read-out: Drug metabolism
5'-nucleotidase [13] = target: T2, 5'-nucleotidase; experiment: Inhibition of human CD73
5'-nucleotidase [14] = target: T1, 5'-nucleotidase; experiment: Inhibition of rat CD73
In short: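 Recombinant soluble rat CD73 expressed in Sf9 insect cells (1.63 ng per vial). Buffer was 25 mM Tris, 140 mM NaCl, 25 mM NaH2PO4, pH 7.4. […] Stopped with LaCl3/sodium acetate pH 4.0 to precipitate unreacted substrate, then filtered; adenosine in the filtrate counted by scintillation. Ki derived from IC50 by Cheng–Prusoff.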

| Compound | Ki (5'-nucleotidase [1]) | Ki (5'-nucleotidase [2]) | Ki (5'-nucleotidase [3]) | inhibition [4] | inhibition (Autotaxin (Homo sapiens)) | inhibition [5] | Activity [6] | Activity [7] | further results |
| --- | --- | --- | --- | --- | --- | --- | --- | --- | --- |
| Nc1nc(=O)[nH]c2c1ncn2[C@@H]1O[C@H](COP(=O)(O)CP(=O)(O)O)[C@@H](O)[C@H]1O | 0.326 µM | – | – | – | – | – | – | – | – |
| Nc1ncnc2c1ncn2[C@@H]1O[C@H](COP(=O)(O)OP(=O)(O)O)[C@@H](O)[C@H]1O | – | – | – | – | – | – | Active | Active | – |
| Nc1ncnc2c1ncn2[C@@H]1O[C@H](COP(=O)(O)CP(=O)(O)O)[C@@H](O)[C@H]1O [PHOSPHOMETHYLPHOSPHONIC ACID ADENOSYL ESTER] | 0.197 µM | – | 0.207 µM | – | – | – | Active | Active | metabolised at 5 h, 200 µM [8]: ≤ 50%; metabolised at 0.5 h, 200 µM [9]: 100% |
| Nc1nc2c(ncn2[C@@H]2O[C@H](COP(=O)(O)CP(=O)(O)O)[C@@H](O)[C@H]2O)c(=O)[nH]1 [PHOSPHOMETHYLPHOSPHONIC ACID GUANOSYL ESTER] | 1.11 µM | 0.41 µM | 0.255 µM | – | – | – | – | – | – |
| Nc1nc(SCCC2CCCCC2)nc2c1ncn2[C@@H]1O[C@H](COP(=O)(O)CP(=O)(O)O)[C@@H](O)[C@H]1O | 0.0566 µM | 0.0469 µM | 0.0491 µM | inactive | inactive | inactive | inactive | inactive | – |
| Nc1nc(N2CCNCC2)nc2c1ncn2[C@@H]1O[C@H](COP(=O)(O)CP(=O)(O)O)[C@@H](O)[C@H]1O | 2.29 µM | 0.184 µM | 0.238 µM | – | – | – | – | – | Ratio Ki [10]: 12.5 |
| CN(Cc1ccccc1)c1nc(Cl)nc2c1ncn2[C@@H]1O[C@H](COP(=O)(O)CP(=O)(O)O)[C@@H](O)[C@H]1O | – | – | – | – | – | – | – | – | Ki (5'-nucleotidase [13]): 0.000318 µM; Ki (5'-nucleotidase [14]): 0.000746 µM |

Now from value to molecule, other results behind:

| Ki (5'-nucleotidase [1]) | Ki (5'-nucleotidase [2]) | Ki (5'-nucleotidase [3]) | inhibition [4] | inhibition (Autotaxin (Homo sapiens)) | inhibition [5] | Activity [6] | Activity [7] | Compound | further results |
| --- | --- | --- | --- | --- | --- | --- | --- | --- | --- |
| 0.0186 µM | 0.00593 µM | 0.00457 µM | inactive | inactive | inactive | inactive | inactive | Nc1nc(Cl)nc2c1ncn2[C@@H]1O[C@H](COP(=O)(O)CP(=O)(O)O)[C@@H](O)[C@H]1O | – |
| 0.116 µM | 0.0155 µM | 0.0154 µM | – | – | – | – | – | NNc1nc(N)c2ncn([C@@H]3O[C@H](COP(=O)(O)CP(=O)(O)O)[C@@H](O)[C@H]3O)c2n1 | Ratio Ki [10]: 7.5 |
| 0.0151 µM | 0.00359 µM | 0.00333 µM | inactive | inactive | inactive | – | – | Nc1nc(I)nc2c1ncn2[C@@H]1O[C@H](COP(=O)(O)CP(=O)(O)O)[C@@H](O)[C@H]1O | metabolised at 5 h, 200 µM [8]: < 25%; remaining at 2 h, 200 µM [11]: 100%; metabolised at 2 h, 200 µM [12]: < 40% |
| 0.268 µM | 0.0236 µM | 0.0322 µM | inactive | inactive | inactive | inactive | inactive | Nc1nc(Cl)c2ncn([C@@H]3O[C@H](COP(=O)(O)CP(=O)(O)O)[C@@H](O)[C@H]3O)c2n1 | Ratio Ki [10]: 6.3 |
| 0.0657 µM | 0.0619 µM | 0.0654 µM | – | – | – | – | – | C=CCSc1nc(N)c2ncn([C@@H]3O[C@H](COP(=O)(O)CP(=O)(O)O)[C@@H](O)[C@H]3O)c2n1 | – |
| 0.0906 µM | 0.0388 µM | 0.0357 µM | – | – | – | – | – | Nc1nc(N)c2ncn([C@@H]3O[C@H](COP(=O)(O)CP(=O)(O)O)[C@@H](O)[C@H]3O)c2n1 | – |
